GalR3 antag: antagonists of human GalR3. O60755. HEK293 GalR3-CNG cAMP membrane potential fluorescence; galR3 body fused to GalR1 C-terminus. inhibition, % at 3 µM. 0.44% of 360,000 active. AID 651719;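 active = inhibition above the screen-wide average plus 3 SD, cut at about 13% in these data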;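 also: forskolin and galanin both at EC90 stimulate the cells; cAMP rise reported by CNG channel membrane potential dye signal; 0% = forskolin plus galanin with DMSO and 100% = forskolin alone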
OX1R antag-1: OX1R (human) antagonism | 1.8% of 330,000 active | inhibition, % at 6.6 µM | OX1R-expressing cells, FRET antagonist read-out | O43613; in the data active = inhibition mostly above about 38%, no sharp cut-off; inactive = mostly below about 40%;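 also: 0% = agonist challenge alone and 100% = reference antagonist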
Target sequence (O43613 whole entry, looked up): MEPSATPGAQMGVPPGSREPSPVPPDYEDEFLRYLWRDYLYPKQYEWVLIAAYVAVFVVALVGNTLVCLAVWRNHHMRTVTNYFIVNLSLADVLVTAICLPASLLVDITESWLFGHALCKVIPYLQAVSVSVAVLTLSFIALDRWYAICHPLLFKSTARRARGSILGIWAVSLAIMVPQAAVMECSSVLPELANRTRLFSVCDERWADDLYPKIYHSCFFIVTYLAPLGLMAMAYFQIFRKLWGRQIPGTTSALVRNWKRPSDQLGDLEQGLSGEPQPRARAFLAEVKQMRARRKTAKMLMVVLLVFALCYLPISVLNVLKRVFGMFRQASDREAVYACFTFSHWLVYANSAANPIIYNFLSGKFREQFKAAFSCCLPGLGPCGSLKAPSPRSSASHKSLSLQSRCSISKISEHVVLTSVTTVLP
GPR7 antag: blocks human GPR7 receptor signaling | GPR7-expressing cells, fluorescence antagonist assay | inhibition, % at 4.4 µM | 1.1% of 290,000 active | AID 1861; in the data active = inhibition above about 16%, passing the limit was not always enough;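 also: cells stimulated with the agonist NPW; 0% = agonist with vehicle and 100% = vehicle without agonist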
CHO parental Ca: signal in parental CHO cells, OX1R antagonist counter-screen; inhibition, % at 5.6 µM; AID 463079; parental CHO-K1, ATP-induced calcium, Fluo-8 fluorescence; 0.63% of 330,000 active;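 active = inhibition above that plate's mean sample inhibition plus 3 SD, cut at about 26% in these data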;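 also: 0% = ATP-challenged DMSO wells and 100% = DMSO wells without ATP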
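Material: Parental CHO cells | Reagent: ATP | Compound dosing: Single nominal dose of 5.6 µM per compound | Detection: Intracellular calcium via Fluo-8 no-wash fluorescent dye | Read-out: % inhibition of ATP-induced calcium mobilization | Benchmarks: Low control ATP plus DMSO, high control DMSO only | Replicates: Singlicate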
OX1R antag-2: blocks the human orexin 1 receptor | O43613 | CHO/OX1R cells, Fluo-8 calcium fluorescence, orexin A | inhibition, % at 5 µM | 0.43% of 330,000 active;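 active = inhibition above its plate's threshold, mean inhibition of all tested compounds on the plate plus 3 SD, cut at about 37% in these data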;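 also: 0% = orexin A challenge wells and 100% = SB-334867-A antagonist wells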
* hit, by the source's call; · = not tested or not shown. This is a sample that favours compounds with a hit; in the whole collection about 3.1% have one here.

SMILES	GalR3 antag	OX1R antag-1	GPR7 antag	CHO parental Ca	OX1R antag-2
CCCOC(=O)c1ccc(NC(=O)c2ccccc2OC)cc1	-8	76*	-5	-11	11
Cc1nc(SCc2nc3ccccc3[nH]2)c2oc3cc(Br)ccc3c2n1	1	48*	·	-11	27
CCCCCCCCCCn1ccc(=N)cc1	97*	23	23*	34*	48*
CCCC(=O)N1CCC1(C)C(=O)Nc1ncc(C(=O)OC)s1 (centres undefined)	-7	·	·	·	·
Cc1c(N2C(=O)c3cccc4cccc(c34)C2=O)cnn1C	-5	51*	-8	-23	-19
Cc1cccc(-c2noc(CN(C(=O)/C=C/c3ccccc3Cl)C(C)C)n2)c1	-9	15	2	-4	-13
O=C(CC1CCCC1)N[C@H](C(=O)N1CCC[C@H]1C(=O)NC1CCCC1)c1ccccc1	-3	·	·	·	·
CC(C)COc1ccc(-c2nn(-c3ccccc3)cc2C(=O)Nc2nccs2)cc1	-3	6	9	39*	26
C=CCN1[C@H](C)[C@H](c2ccccc2)Oc2cc(Br)ccc2S1(=O)=O	-7	·	·	·	·
O=C(NCC1CCCO1)c1ccc(C(=O)NCC2CCCO2)cc1 (centres undefined)	-4	18	-8	8	-5
O=[N+]([O-])c1cc(Oc2cccnc2)cc([N+](=O)[O-])c1	-3	75*	3	-4	-15
N#C/C(=C(/O)c1ccc2c(c1)OCO2)c1nc2cc(C(F)(F)F)ccc2s1	-13	58*	-6	0	-7
C=CCCC(=O)N1C[C@H]2CON(C)[C@H]2C[C@H]1c1ccc(Br)cc1	-4	·	·	·	·
COc1ccc(NC(=O)/C=C/c2cc(Br)ccc2OC)cc1	-3	83*	2	-22	36
O=C(Oc1ccc(Cl)c2cccnc12)N1CCOCC1	7	13	-12	-22	-7
N=c1n(Cc2ccc(Cl)cc2)c2ccccc2n1CC(O)COc1ccccc1 (centres undefined)	-6	7	47*	72*	75*
COC(=O)[C@]12C[C@H](CC(=O)NCc3ccc(C)o3)C(=O)N(Cc3ccc4c(c3)OCO4)C1=C[C@H](COCc1ccccc1)O[C@@H]2C	-8	·	·	·	·
CCOC(=O)/C(N=Nc1c(C)n(C)n(-c2ccccc2)c1=O)=C(/O)c1ccccc1	-1	52*	-11	2	-14
CCC(=O)N1CCN(c2ccc(NC(=O)c3ccc([N+](=O)[O-])o3)cc2)CC1	-5	·	-5	·	·
NCCCC[C@@H]1NC(=O)c2cc([N+](=O)[O-])cc(I)c2SC[C@@H](C(N)=O)NC(=O)[C@H](Cc2ccc(O)cc2)NC1=O	·	73*	9	8	-16
Cc1sc2ncnc(N3CCC(C(=O)Nc4ccc(OC(F)F)c(Cl)c4)CC3)c2c1C	-4	30*	·	-8	17
CCCC[C@@H]1Cc2[nH][nH]c(=O)c2[C@H](c2ccc(C(C)C)cc2)O1	-6	·	·	·	·
COc1ccc(CNC(=O)[C@H](C)N2C(=O)N3CCc4c([nH]c5ccc(OC)cc45)[C@@]3(C)C2=O)cc1	-5	16	8	-19	-32
CC1C=CCC2C(=O)N(c3ccc(OC(=O)c4cccs4)cc3)C(=O)C12 (centres undefined)	0	10	5	10	-7
O=C(COC(=O)CCCOc1ccccc1)NNC(=O)c1ccc([N+](=O)[O-])cc1	-3	42	-9	-1	-11
SMILES	GalR3 antag	OX1R antag-1	GPR7 antag	CHO parental Ca	OX1R antag-2
Cn1ccnc1C(=O)c1ccc(NN)c([N+](=O)[O-])c1	-1	53*	-16	-16	-36
O=C(Nc1nc(-c2ccccc2)cs1)c1ccc(N2CCOCC2)c([N+](=O)[O-])c1	·	80*	-6	41*	38
CCN(CC(=O)NC(C)(C)C)C(=O)c1ccc2c(c1)S(=O)(=O)c1ccccc1C2=O	6	56*	-1	-24	-29
CC1(CC(=O)N/N=C/c2cc([N+](=O)[O-])c(O)cc2O)OCCO1	-3	52*	1	-2	-2
COc1ccc(NC(=O)CCCNC(=O)c2ccc(Cl)cc2)cc1S(=O)(=O)N1CCCCC1	-3	·	·	·	·
O=c1[nH]cnc2ccc([N+](=O)[O-])cc12	-3	52*	3	5	0
Cc1ccccc1NC(=O)CSc1nnc(-c2ccccc2)n1-c1ccccc1	-5	26	6	-20	-35
O=C1C=C(Nc2ccc(F)cc2)c2ccccc2C1=O	-4	50*	·	-3	-9
CC1CC1C(=O)OCC(=O)NNC(=O)c1ccc([N+](=O)[O-])cc1 (centres undefined)	-3	34*	·	-12	9
COc1cc2sc3cc(NCc4ccc5c(c4)OCO5)ccc3c(=O)c2cc1OC	5	50*	·	-1	1
S=C(NCc1ccc(Cl)cc1Cl)NC1CCCCC1	-4	11	-8	28*	8
COc1ccc(/C(O)=C2/C(=O)C(=O)N(CCN3CCOCC3)C2c2ccccn2)cc1 (centres undefined)	-3	68*	-2	-3	-6
OC(c1nc2ccccc2[nH]1)C(O)c1nc2ccccc2[nH]1 (centres undefined)	-6	-8	-10	-16	-18
COC(=O)CNC(=O)c1c(-c2c(Cl)cccc2Cl)noc1C	-8	16	-7	-6	-18
Cc1ccc(S(=O)(=O)Nc2cc(C(C(=O)OC(C)C)C(=O)C(F)(F)F)c(O)c3ccccc23)c(C)c1 (centres undefined)	-4	114*	-11	31*	51*
CCOC(=O)c1sc(NC(=O)CSc2n[nH]c(-c3ccccc3)n2)c(C#N)c1C	1	39	1	40*	46*
Cc1c(NC(=O)c2cccc(NC(=O)C(C)Oc3ccccc3)c2)c(=O)n(-c2ccccc2)n1C (centres undefined)	-6	·	·	·	·
CCC(=O)N[C@H]1C=C[C@H](CC(=O)OC)O[C@@H]1CO	-3	·	·	·	·
COCc1cccc(-c2csc(C(O)c3cccc(OC)c3)n2)c1 (centres undefined)	-4	·	·	·	·
COc1cc2[nH]c3c(Cl)ncnc3c2cc1OC	-10	19	-7	-3	-4
CCC(C)(C(=O)NC1CCCCC1)N(Cc1ccco1)C(=O)c1cnccn1 (centres undefined)	-5	15	16*	-15	-17
COc1ccc(NS(=O)(=O)c2cccc3nonc23)c(OC)c1	-2	26	2	-3	-20
COc1ccc(NC(=O)C2=Cc3cccc(OC)c3OC2)cc1	-8	40	20*	-20	-3
Cc1c(C(=O)NCCC#N)sc(=O)n1Cc1ccc(C(=O)N(C)C)cc1	-1	·	·	·	·
Cc1ccnc(Nc2nc(-c3c(C)nc4sccn34)cs2)c1	-3	55*	-19	-24	-13
O=C(N/N=C/c1ccccn1)c1cccc([N+](=O)[O-])c1	-5	40	8	-14	-9
CCOC(=O)N1CCC(N2C(=O)c3ccccc3C2Nc2c(C)cccc2C)CC1 (centres undefined)	·	4	16*	-6	-38
COCCNC(=O)COC(=O)/C=C/c1cnc2ccccc2n1	-7	48*	-15	1	-3
CC1CN(c2ccc([N+](=O)[O-])c(NCCOc3ccccc3)c2)CC(C)N1 (centres undefined)	-13	20	21	-19	-2
COc1ccc(-c2cc(C(=O)OC3CCOC3=O)c3ccccc3n2)cc1 (centres undefined)	3	53*	2	-12	9
